The text below walks through data of ChEMBL document CHEMBL1140890, “Ivermectin-derived leishmanicidal compounds” (Bioorg Med Chem, 2009).

One may read the IC50 as the concentration that inhibits the measured activity by half.

Test [1] has as its system Leishmania amazonensis. Kind of test: Antileishmanial activity against GFP-tagged Leishmania amazonensis Josefa amastigotes infected in mouse peritoneal macrophages after 72 hrs by fluorimetric assay. Type of test: functional, organism-based. The procedure, abridged:
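Mouse peritoneal macrophages at 2 × 10⁶ cells/well, allowed to adhere, then infected 4 h at 37 °C with 10⁷ GFP-transfected fluorescent promastigotes. Free parasites washed off; cultured a further 72 h with compound at 0, 10, 30, 90 µM in 0.5% DMSO. Fluorescence read as for promastigotes. Maximum and minimum inhibition set by uninfected and untreated infected cells; means of triplicates.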

Test [2] deals with Leishmania amazonensis. The experiment in a line: Antileishmanial activity against GFP-tagged Leishmania amazonensis Josefa promastigotes after 72 hrs by fluorimetric assay. Type of test: functional, organism-based. The procedure, abridged:
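GFP-transfected promastigotes (kept in DMEM + 10% HIFCS at 27 °C, periodically re-isolated from infected mice) seeded at 5 × 10⁵ cells/ml in DMEM, 5% HIFCS, 0.5% DMSO. Exposed to 0, 10, 30, 90 µM for 72 h at 27 °C. Fluorescence read at […] / 538 nm emission; IC50 from means of triplicates.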

Test [3] in a line: Cytotoxicity against mouse peritoneal macrophages assessed as LDH release after 48 hrs. Type of test: cell-based, Macrophage. A digest of the protocol: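 Mouse peritoneal macrophages at 2 × 10⁶ cells/well, 48 h at 37 °C in DMEM + 5% HIFCS with compound at 0, 10, 30, 90 µM in 0.5% DMSO. LDH released into medium measured by kit. Maximum and minimum release set by 2% Triton X-100 and 0.5% DMSO; means of triplicates.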
On the technique in general: LDH leaks from cells whose membrane has failed.

The nature of test [4]: Selectivity index, ratio of IC50 for mouse peritoneal macrophages to IC50 for Leishmania amazonensis Josefa amastigotes. The procedure, abridged: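 Macrophage LDH-release IC50 divided by intracellular amastigote IC50.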
Setting [5] is: Leishmania amazonensis, Josefa, 72 h.

Take `CC[C@H](C)[C@H]1O[C@]2(CC[C@@H]1C)C[C@@H](O)C[C@@H](C/C=C(\C)[C@@H](O)[C@@H](C)CO)O2` [NORTHERN AGLYCONE]: the IC50 with Leishmania amazonensis [1] (setting [5]) is 30.5 µM; in the test on Leishmania amazonensis [2] (setting [5]) it was above 90 µM; in test [3] (Mus musculus, Macrophage, 48 h) it was above 90 µM. Moreover, in test [4], the “Ratio IC50” value is recorded as above 3.
In the case of “D-glutonic acid, 2,4:2',4'-O-[oxybis-(oxidostibylidyne)]bis-, trisodium salt, nonahydrate”, in test [4], the Ratio IC50 was above 5.
With `CCOC(=O)C1=C[C@H](C)[C@@H](O)[C@H]2OC/C(=C\C=C\[C@H](C)[C@H](O[C@H]3C[C@H](OC)[C@@H](O[C@H]4C[C@H](OC)[C@@H](O)[C@H](C)O4)[C@H](C)O3)/C(C)=C/C[C@@H]3C[C@H](O)C[C@]4(CC[C@H](C)[C@@H]([C@@H](C)CC)O4)O3)[C@@]12O`, the IC50 stood at 4.6 µM with Leishmania amazonensis [1] (setting [5]); 2.8 µM with Leishmania amazonensis [2] (setting [5]); 27.1 µM in test [3] (Mus musculus, Macrophage, 48 h). In addition, in test [4], the “Ratio IC50” value was 5.8.
As for `CC[C@H](C)[C@H]1O[C@]2(CC[C@@H]1C)C[C@@H](O)C[C@@H](CCO)O2` [SPIRODIOL], the IC50 was 54.5 µM in the test on Leishmania amazonensis [1] (setting [5]); above 90 µM with Leishmania amazonensis [2] (setting [5]); above 90 µM in test [3] (Mus musculus, Macrophage, 48 h). The “Ratio IC50” value in test [4] is on record as above 1.7.
As for `CC[C@H](C)[C@H]1O[C@]2(CC[C@@H]1C)C[C@@H](O)C[C@@H](C/C=C(\C)[C@@H](O[C@H]1C[C@H](OC)[C@@H](O[C@H]3C[C@H](OC)[C@@H](O)[C@H](C)O3)[C@H](C)O1)[C@@H](C)CO)O2`, the IC50 in the test on Leishmania amazonensis [1] (setting [5]) came to 13.2 µM; in the test on Leishmania amazonensis [2] (setting [5]), 17.1 µM; in test [3] (Mus musculus, Macrophage, 48 h), 55 µM. In addition, the “Ratio IC50” value in test [4] is on record as 4.2.
As for `CCOC(=O)C1=C[C@H](C)[C@@H](O)[C@H]2OC/C(=C\CO)[C@@]12O`, the IC50 in the test with Leishmania amazonensis [1] (setting [5]) was 13.8 µM; in the test with Leishmania amazonensis [2] (setting [5]), above 90 µM; in test [3] (Mus musculus, Macrophage, 48 h) it was above 90 µM. Moreover, the “Ratio IC50” value in test [4] is above 6.5.
With IVERMECTIN [listing 1 of 2 here], in test [4], the Ratio IC50 is 14.5.
With `CC[C@H](C)[C@H]1O[C@]2(CC[C@@H]1C)C[C@@H]1C[C@@H](C/C=C(\C)[C@@H](O[C@H]3C[C@H](OC)[C@@H](O[C@H]4C[C@H](OC)[C@@H](O)[C@H](C)O4)[C@H](C)O3)[C@@H](C)/C=C/C=C3\CO[C@@H]4[C@H](O)[C@@H](C)C=C(C(=O)O1)[C@]34O)O2`, the IC50 is 3.6 µM in the test on Leishmania amazonensis [1] (setting [5]); 13.8 µM with Leishmania amazonensis [2] (setting [5]); 65.5 µM in test [3] (Mus musculus, Macrophage, 48 h). The “Ratio IC50” value in test [4] is 18.2.
`CC[C@H](C)[C@H]1O[C@]2(CC[C@@H]1C)C[C@@H]1C[C@@H](C/C=C(\C)[C@@H](O)[C@@H](C)/C=C/C=C3\CO[C@@H]4[C@H](O)C(C)=C[C@@H](C(=O)O1)[C@]34O)O2` [IVM AGLYCONE]: the IC50 is 32 µM with Leishmania amazonensis [1] (setting [5]); 8.3 µM in the test on Leishmania amazonensis [2] (setting [5]); above 90 µM in test [3] (Mus musculus, Macrophage, 48 h). Moreover, the “Ratio IC50” value in test [4] is above 2.8.
Turning to IVERMECTIN [listing 2 of 2 here], the IC50 is 5 µM in the test on Leishmania amazonensis [1], 7 µM in the test on Leishmania amazonensis [2] and 72.4 µM in test [3] (macrophage).
Regarding `CC[C@H](C)[C@H]1O[C@]2(CC[C@@H]1C)C[C@@H](O)C[C@@H](C/C=C(\C)[C@@H](O[C@H]1C[C@H](OC)[C@@H](O)[C@H](C)O1)[C@@H](C)CO)O2` [NORTHERN MONOSACCHARIDE], the 50% inhibitory concentration (IC50) in the test with Leishmania amazonensis [1] (setting [5]) came out at 41.5 µM; in the test on Leishmania amazonensis [2] (setting [5]), 65.7 µM; in test [3] (Mus musculus, Macrophage, 48 h), 32.1 µM. In addition, in test [4], the “Ratio IC50” value was found to be 0.8.
Compound `C[C@@H]1[C@H](O)[C@@H](C)/C=C/C=C/C=C/C=C/C=C/C=C/C=C/[C@H](O[C@@H]2O[C@H](C)[C@@H](O)[C@H](N)[C@@H]2O)C[C@@H]2O[C@](O)(C[C@@H](O)C[C@@H](O)[C@H](O)CC[C@@H](O)C[C@@H](O)CC(=O)O[C@H]1C)C[C@H](O)[C@H]2C(=O)O` [AMPHOTERICIN B] yielded an IC50 in the test on Leishmania amazonensis [2] (setting [5]) of 4.4 µM.
For the compound `CCOC(=O)[C@@H]1C=C(C)[C@@H](O)[C@H]2OC/C(=C\CO)[C@]21O` [SOUTHERN DIOL], the IC50 is 38.6 µM in the test on Leishmania amazonensis [1] (setting [5]); above 90 µM in the test with Leishmania amazonensis [2] (setting [5]); above 90 µM in test [3] (Mus musculus, Macrophage, 48 h). Further, the “Ratio IC50” value in test [4] is above 2.3.
Regarding `CCOC(=O)[C@@H]1C=C(C)[C@@H](O)[C@H]2OC/C(=C\C=C\[C@H](C)[C@H](O[C@H]3C[C@H](OC)[C@@H](O[C@H]4C[C@H](OC)[C@@H](O)[C@H](C)O4)[C@H](C)O3)/C(C)=C/C[C@@H]3C[C@H](O)C[C@]4(CC[C@H](C)[C@@H]([C@@H](C)CC)O4)O3)[C@]21O`, the concentration for half-maximal inhibition (IC50) in the test with Leishmania amazonensis [1] (setting [5]) worked out at 6.5 µM; in the test on Leishmania amazonensis [2] (setting [5]), 10.7 µM; in test [3] (Mus musculus, Macrophage, 48 h), 42.9 µM. For the same compound, the Ratio IC50 in test [4] came to 6.6.
Taken in the same sequence, the figures for `CC[C@H](C)[C@H]1O[C@]2(CC[C@@H]1C)C[C@@H]1C[C@@H](C/C=C(\C)[C@@H](O[C@H]3C[C@H](OC)[C@@H](O)[C@H](C)O3)[C@@H](C)/C=C/C=C3\CO[C@@H]4[C@H](O)C(C)=C[C@@H](C(=O)O1)[C@]34O)O2` were 29.7 µM, 7.7 µM, above 90 µM and above 3.
Taken in the same sequence, the figures for `CO[C@H]1C[C@H](O[C@H]2[C@H](C)O[C@@H](O[C@H](C(C)O)[C@@H](C)CO)C[C@@H]2OC)O[C@@H](C)[C@@H]1O` (some centres undefined) were above 90 µM, above 90 µM, 86.2 µM and below 1.
